For series [1], the species on record is Mus musculus. The series is described as follows: Dose range for antitumor activity against leukemia L1210 in mice. The class given is functional. In outline:
(§1)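 Adult F1 (DBA/2 × C57Bl/6) mice inoculated ip with 10^5 L1210 cells on day 0, 8–10 mice per dose. Compound in olive oil (2–150 mg/kg) given day 1, repeated days 5 and 9 only in mice without toxicity. Daily mortality with autopsy. T/C × 100 from median survival; active if >125 and significant by Wilcoxon W test. Acute LD50 determined graphically.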

The species named for series [2] is Mus musculus. The series is described as follows: Optimum dose for antitumor activity against leukemia L1210 in mice. Type of series: functional. In outline:
as §1

Series [3] can be described thus: Median lethal dose in L1210 (murine luekemia) inoculated mice. Type of series: toxicity, organism-based. As to conditions: mouse, in vivo. Summed up:
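Adult F1 (DBA/2 × C57Bl/6) mice inoculated ip with 10^5 L1210 cells on day 0; 8–10 mice per dose; compound in olive oil (2–150 mg/kg) on day 1, repeated days 5 and 9 only in mice without toxicity signs. Daily mortality, autopsy to separate leukemic from toxic deaths; acute LD50 determined graphically (98% confidence limits).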

Series [4] can be described thus: Therapeutic index in L1210 (murine leukemia) inoculated mice. As to conditions: mouse; read-out: TI.
For series [5], the species on record is Mus musculus. Put plainly: The oncostatic index (T=median survival time in the treated group of mice, C=median survival time in the control group X 100) was calculated. The class given is functional. In outline:
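Mice (adult F1 DBA/2 × C57Bl/6) given 10^5 L1210 cells ip on day 0; 8–10 per dose group; olive-oil doses 2–150 mg/kg on day 1, repeated days 5 and 9 in non-toxic mice. T/C × 100 from median survival times, treated vs control. Active if >125 and significant by Wilcoxon W test; ∞ means >50% of group cured.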

Structures are written as SMILES.

Take `NC(=O)CC(NC(=O)N(CCCl)N=O)C(=O)NCCCl` (stereo unspecified): the Dose in the series listed under Mus musculus [1] came out at 30 mg/kg. The OD in the series listed under Mus musculus [2] was 20 mg/kg. The same molecule displayed an LD50 in series [3] of 35 mg/kg. The selectivity ratio in series [4] worked out at 1.75.

In the series filed under Mus musculus [1], `CN(CC(=O)NCCCl)C(=O)N(CCCl)N=O` came in with a Dose of 280 mg/kg. In addition, the OD in the series listed under Mus musculus [2] was 200 mg/kg. The molecule also showed an LD50 in series [3] of 400 mg/kg. For the same molecule, the selectivity ratio in series [4] was 2.

Turning to `CCC(C)C(NC(=O)N(CCCl)N=O)C(=O)NCCCl` (stereo unspecified), in the series filed under Mus musculus [1], the Dose was determined as 75 mg/kg. For the same molecule, in the series filed under Mus musculus [2], the OD is 50 mg/kg. Besides, in series [3], the LD50 was 130 mg/kg. Further, in series [4], the selectivity ratio amounted to 2.6.

`CC(C)CC(NC(=O)N(CCCl)N=O)C(=O)NCCCl` (stereo unspecified) returned a Dose in the series filed under Mus musculus [1] of 50 mg/kg. Moreover, in the series filed under Mus musculus [2], the OD turned out to be 35 mg/kg. In series [3], this molecule yielded an LD50 of 64 mg/kg. Besides, in series [4], the selectivity ratio stood at 1.8.

With `O=NN(CCCl)C(=O)NC(Cc1c[nH]c2ccccc12)C(=O)NCCCl` (stereo unspecified), the Dose in the series listed under Mus musculus [1] is 35 mg/kg. In the series listed under Mus musculus [2], this molecule displayed an OD of 27 mg/kg. The molecule further returned a 50% lethal dose (LD50) in series [3] of 65 mg/kg. Moreover, the selectivity ratio in series [4] was 2.4.

In the series listed under Mus musculus [1], `O=NN(CCCl)C(=O)N1CCCC1C(=O)NCCCl` (stereo unspecified) came in with a Dose of 35 mg/kg. This molecule also displayed an LD50 in series [3] of 80 mg/kg. Moreover, the T/C in the series listed under Mus musculus [5] was 194%.

Turning to `O=NN(CCCl)C(=O)NCC(=O)NCCCl`, the Dose in the series listed under Mus musculus [1] was determined as 20 mg/kg. In the series listed under Mus musculus [2], this molecule displayed an OD of 12 mg/kg. Also, the LD50 in series [3] amounted to 25 mg/kg. Besides, the selectivity ratio in series [4] was found to be 2.

On to `O=NN(CCCl)C(=O)NCCC(=O)NCCCl`, for which the Dose in the series listed under Mus musculus [1] came out at 50 mg/kg. In the series listed under Mus musculus [2], this molecule returned an OD of 35 mg/kg. The selectivity ratio in series [4] is 2.9.

`O=NN(CCCl)CCSSCCN(CCCl)N=O` showed a Dose in the series listed under Mus musculus [1] of 50 mg/kg. This molecule registered an OD in the series listed under Mus musculus [2] of 30 mg/kg. In addition, in series [3], the LD50 was 75 mg/kg. Moreover, the selectivity ratio in series [4] came to 2.5.

`CC(O)C(NC(=O)N(CCCl)N=O)C(=O)NCCCl` (stereo unspecified) displayed a Dose in the series listed under Mus musculus [1] of 20 mg/kg. The same molecule gave an OD in the series listed under Mus musculus [2] of 15 mg/kg. Also, the LD50 in series [3] came out at 25 mg/kg. The selectivity ratio in series [4] was 1.6.

`O=NN(CCCl)C(=O)NCCCC(=O)NCCCl`: the Dose in the series listed under Mus musculus [1] turned out to be 50 mg/kg. The same molecule displayed an OD in the series filed under Mus musculus [2] of 35 mg/kg. Further, the selectivity ratio in series [4] was 3.6.

Take `CC1(C)O[C@@H]2[C@H](O1)[C@@H](COC(=O)c1ccc([N+](=O)[O-])cc1)O[C@H]2NC(=O)N(CCCl)N=O`: the Dose in the series filed under Mus musculus [1] turned out to be 30 mg/kg. In the series listed under Mus musculus [2], this molecule had an OD of 20 mg/kg. For the same molecule, the LD50 in series [3] amounted to 90 mg/kg. Besides, the selectivity ratio in series [4] was found to be 4.5.

In turn, `CC(NC(=O)N(CCCl)N=O)C(=O)NCCCl` (stereo unspecified) came in with a Dose in the series listed under Mus musculus [1] of 30 mg/kg. For the same molecule, the OD in the series filed under Mus musculus [2] turned out to be 20 mg/kg. The same molecule had an LD50 in series [3] of 35 mg/kg. For the same molecule, the selectivity ratio in series [4] amounted to 1.75.

`CSCCC(NC(=O)N(CCCl)N=O)C(=O)NCCCl` (stereo unspecified) returned a Dose in the series listed under Mus musculus [1] of 30 mg/kg. The same molecule showed an OD in the series filed under Mus musculus [2] of 20 mg/kg. The LD50 in series [3] was 32 mg/kg. The selectivity ratio in series [4] was determined as 1.6.

As for `O=NN(CCCl)C(=O)NC(Cc1ccccc1)C(=O)NCCCl` (stereo unspecified), in the series listed under Mus musculus [1], the Dose worked out at 60 mg/kg. For the same molecule, the OD in the series filed under Mus musculus [2] was found to be 50 mg/kg. This molecule also displayed an LD50 in series [3] of 80 mg/kg. Further, in series [4], the selectivity ratio came out at 1.6.

Take `O=NN(CCCl)C(=O)NC(Cc1ccc(O)cc1)C(=O)NCCCl` (stereo unspecified): the Dose in the series filed under Mus musculus [1] worked out at 25 mg/kg. Moreover, the LD50 in series [3] is 40 mg/kg. Also, in the series listed under Mus musculus [5], the T/C is reported as 211%.

Molecule `O=NN(CCCl)C(=O)N[C@H]1C(O)O[C@H](CO)[C@@H](O)[C@@H]1O` (stereo partly specified) [CHLOROZOTOCIN] came in with a Dose in the series filed under Mus musculus [1] of 25 mg/kg. For the same molecule, in the series listed under Mus musculus [2], the OD came out at 15 mg/kg. In addition, the LD50 in series [3] was 35 mg/kg. For the same molecule, the selectivity ratio in series [4] stood at 2.5.

`O=NN(CCCl)C(=O)NC1CCCCC1` [LOMUSTINE]: the Dose in the series listed under Mus musculus [1] is 10 mg/kg. In series [3], this molecule had an LD50 of 30 mg/kg.

In general, LD50 refers to the dose at which mortality reaches 50%. A word on the T/C: it is the result in the treated group divided by that in the control group, in per cent.

Source of the values: ChEMBL document CHEMBL1122766, “Synthesis and antitumor evaluation of some nitrosourea and nitrogen mustard amino acid derivatives” (J Med Chem, 1984).
